Published values pooled from the literature.
Protocols differ between the studies behind these lines. Converted amounts (≈) assume the structure as drawn.

| Compound | target or system | assay | system | conditions | endpoint | result |
| --- | --- | --- | --- | --- | --- | --- |
| CN1CCN(C2=Nc3ccccc3Oc3ccc(Cl)cc32)CC1 | Severe acute respiratory syndrome coronavirus 2 | viral replication, inhibitor | A549-ACE2 |  | IC50 | 5750 nM |
| Nc1ccn([C@@H]2CS[C@H](CO)O2)c(=O)n1 | Hepatitis B virus | viral replication, qPCR | HepG2.2.15 | 14 days | IC50 | 50 nM |
| Fc1ccc([C@@H]2CCNC[C@H]2COc2ccc3c(c2)OCO3)cc1 | Severe acute respiratory syndrome coronavirus 2 | viral replication, inhibitor | A549-ACE2 |  | IC50 | 2510 nM |
| CCC(CC)COC(=O)[C@H](C)N[P@](=O)(OC[C@H]1O[C@@](C#N)(c2ccc3c(N)ncnn23)[C@H](O)[C@@H]1O)Oc1ccccc1 | Severe acute respiratory syndrome coronavirus 2 | viral replication | Vero | 0.1 µM | inhibition | 64.7% |
| CC(C)(C)[C@]1(O)CCN2C[C@@H]3c4ccccc4CCc4cccc(c43)[C@H]2C1 | Severe acute respiratory syndrome coronavirus 2 | viral replication | Vero C1008 |  | IC50 | 6610 nM |
| Cc1ccc(NC(=O)c2cc3c(=O)n4cccc(C)c4nc3n2C)cc1Cl | Severe acute respiratory syndrome coronavirus 2 | viral replication | Vero | 1 nM | inhibition | 8.11% |
| N#C[C@]1(CO)O[C@@H](n2cc(F)c3c(N)ncnc32)C[C@@H]1O | Hepatitis B virus | viral replication, qPCR | HepG2.2.15 | 14 days | IC50 | 26 nM |
| C=CCNC1=C2C[C@@H](C)C[C@H](OC)[C@H](O)[C@@H](C)/C=C(\C)[C@H](OC(N)=O)[C@@H](OC)/C=C\C=C(/C)C(=O)NC(=C(C)C1=O)C2=O | ARPE-19 | cell growth or viability, MTT |  |  | IC50 | > 20000 nM |
| [O-][N+]1=C(c2ccc(Cl)cc2)C2=NCCN2c2ccccc21 | Clostridioides difficile | microbial growth |  |  | MIC90 | 0.25 µg/mL (≈ 0.84 µM) |
| O=C(/C=C/c1ccc(O)c(O)c1/C=C/c1ccc(O)c(O)c1)O[C@H](Cc1ccc(O)c(O)c1)C(=O)O | Severe acute respiratory syndrome coronavirus 2 | cytopathic effect, inhibitor | Vero C1008 | 100 µM | inhibition | 58.3% |
| CCN(CC)CCCC(C)Nc1ccnc2cc(Cl)ccc12 (stereo not drawn) | Severe acute respiratory syndrome coronavirus 2 | viral replication, inhibitor | Vero C1008 |  | IC50 | 1580 nM |
| COc1ccc(C[C@@H]2c3cc(Oc4cc(C[C@@H]5c6cc(O)c(OC)cc6CCN5C)ccc4O)c(OC)cc3CCN2C)cc1 | Severe acute respiratory syndrome coronavirus 2 | cytopathic effect | Vero C1008 | 0.7812 µM | inhibition | 0% |
| CCN(CC)CCO[C@H]1CC[C@@]2(C)C(=CC[C@@H]3[C@@H]2CC[C@]2(C)C(=O)CC[C@@H]32)C1 | Severe acute respiratory syndrome coronavirus 2 | viral replication, inhibitor | A549-ACE2 |  | IC50 | 132 nM |
| Cc1cc(NC(=O)c2cc3c(=O)n4cccc(C)c4nc3n2C)ccc1Br | Severe acute respiratory syndrome coronavirus 2 | viral replication | Vero | 1 nM | inhibition | 5.51% |
| COc1c2c(cc3c1OCO3)[C@]13C=C[C@H](OC)C[C@@H]1[N@](C2)C[C@H]3OC(=O)c1ccc2ccccc2c1 | PANC-1 | cell growth or viability, WST-1 |  |  | IC50 | > 10000 nM |
| C=C[C@@](C)(/C=C/c1ccc(O)cc1)CCC=C(C)C | Severe acute respiratory syndrome coronavirus 2 | cytopathic effect, inhibitor | Vero C1008 | 12.5 µM | inhibition | 0% |
| CN(CCc1ccc(Cl)c(Cl)c1)CCN1CCCC1 | Severe acute respiratory syndrome coronavirus 2 | viral replication | Vero C1008 |  | IC50 | 5250 nM |
| CC(=O)c1cccc(NC(=O)c2cc3c(=O)n4ccccc4nc3n2C)c1 | Severe acute respiratory syndrome coronavirus 2 | viral replication | Vero | 1 µM | inhibition | 93.7% |
| CN(C)CCCC1(c2ccc(F)cc2)OCc2cc(C#N)ccc21 (stereo not drawn) | Severe acute respiratory syndrome coronavirus 2 | viral replication, inhibitor | A549-ACE2 |  | IC50 | 3310 nM |
| Cc1ncc([N+](=O)[O-])n1CCO | Fusobacterium nucleatum | microbial growth |  |  | MIC50 | ≤ 0.06 µg/mL |
| OCCN1CCN(CCCN2c3ccccc3C=Cc3ccccc32)CC1 | Severe acute respiratory syndrome coronavirus 2 | viral replication, inhibitor | A549-ACE2 |  | IC50 | 2510 nM |
| CCc1ccc(NC(=O)c2cc3c(=O)n4ccccc4nc3n2C)cc1 | Severe acute respiratory syndrome coronavirus 2 | viral replication | Vero | 10 nM | inhibition | 6.1% |
| CC(C)=CCc1c(O)ccc(C(=O)/C=C/c2ccc(O)cc2)c1O | Severe acute respiratory syndrome coronavirus 2 | cytopathic effect | Vero C1008 | 12.5 µM | inhibition | 0% |
| Cn1c(C(=O)Nc2ccc3c(c2)OCCO3)cc2c(=O)n3ccccc3nc21 | Severe acute respiratory syndrome coronavirus 2 | viral replication | Vero | 1 nM | inhibition | 5.41% |
| O=C(O[C@@H]1Cc2c(O)cc(O)cc2O[C@@H]1c1cc(O)c(O)c(O)c1)c1cc(O)c(O)c(O)c1 | Severe acute respiratory syndrome coronavirus 2 | cytopathic effect | Vero C1008 | 3.125 µM | inhibition | 0% |
| O=C(Nc1ccccc1F)c1cc2c(=O)n3ccccc3nc2n1Cc1ccccc1 | Severe acute respiratory syndrome coronavirus 2 | viral replication | Vero | 0.1 µM | inhibition | 87.2% |
| O=[N+]([O-])c1ccc(C2=[N+]([O-])c3ccccc3N3CCN=C23)cc1 | Fusobacterium nucleatum | microbial growth |  |  | MIC50 | ≤ 0.06 µg/mL |
